This passage reports cytotoxicity results from ChEMBL document CHEMBL4513216, “Probing the Open Global Health Chemical Diversity Library for Multistage-Active Starting Points for Next-Generation Antimalarials” (ACS Infect Dis, 2020).

This series is described as follows: Toxicity liver stage against HepG2, at 10uM. More on the design: test concentration 10 uM, cell line HepG2-A16-CD81EGFP. The format is cell-based. The settings on record: human, HepG2-A16-CD81EGFP cells; read-out: INHIBITION
The method in brief:
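Uninfected HepG2-A16-CD81EGFP cells, 3 × 10^3 per well, 1536-well, plated on prespotted compound at 10 μM final, parasite-free screening media added to match infected plates; puromycin 10 μM positive, DMSO 0.5% negative; run in parallel with 48 h PbLuc assay at 37 °C, 5% CO2; viability by CellTiter-Glo luminescence, normalized to controls.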
As to `CC[C@@H](C)[C@H](NC(=O)Cn1ccc2c(Cl)cccc21)C(=O)O`, the cytotoxicity at 10 µM is 2.88%.

For the molecule `COc1nn(C)cc1C(=O)NCC(=O)NCc1cccnc1`, the cytotoxicity at 10 µM is -6.32%. Then `CC(C)CN1C[C@H]2CCN(C(=O)c3ccccn3)CC[C@H]2S1(=O)=O`, with 0.582%; and `CC(=O)N1CCC2(C1)C(=O)N(CC1CC1)c1ccccc12` (stereo unspecified), with 2.26%; and `O=C(Cc1ccsc1)NCC1Cn2nnc(-c3ccoc3)c2CO1` (stereo unspecified), with 17.6%. The figure for `CS(=O)(=O)N1CCN(CC2CC2)c2ncccc2C1` is -152%; for `O=C(c1ccno1)N1CCC2(CC1)C(=O)Nc1ccccc12` it is -134%; for `CCOc1ccc(C2SCC(=O)Nc3c2c(=O)[nH]n3C(CC)CC)cc1` (stereo unspecified) it is 6.5%. The figure for `CC(=O)N1CCC(Oc2ccc(Cl)cn2)CC1` is -19.5%; for `CCCNC(=O)c1sc(Nc2ccc(Cl)cn2)nc1C` it is -15.2%; for `COC[C@@]12CCO[C@@H]1CCN(C(=O)COc1ccccc1OC)C2` it is -8.89%.

On to `CS(=O)(=O)NC[C@]12COC[C@H]1CN(C(=O)c1ccoc1)C2`, for which the cytotoxicity at 10 µM was found to be 4.34%. Consider `NCc1n[nH]c(-c2ccc(F)cc2)n1`, for which the cytotoxicity at 10 µM is 0.186%. Consider `Cc1nnc(C2CCN(c3ccc(F)cc3)CC2)o1`, for which the cytotoxicity at 10 µM stood at 0.207%.

For `CN(C)C(=O)c1cccc(C2CCN(c3ncccn3)CC2)n1`, the cytotoxicity at 10 µM was 1.24%. `CS(=O)(=O)N[C@@H]1CN(C(=O)c2cc3ccccc3s2)C[C@H]1O`: the cytotoxicity at 10 µM is -0.378%. Then `CC(=O)N(C)Cc1ccccc1NC(=O)c1ccccc1C`, with 1.18%; and `O=S1(=O)CCCN(Cc2ccccc2OCC(F)(F)F)CC1`, with 9.11%. The figure for `CC(=O)N1CCN(c2ccccc2CNc2ccc3[nH]ncc3c2)CC1` is 9.17%.

`NC(=O)C(NC(=O)CCc1ccc(Cl)s1)c1ccccc1` (stereo unspecified): the cytotoxicity at 10 µM amounted to 1.28%. Then `Cc1noc(C(C)N2CCN(CCn3ccccc3=O)CC2)n1` (stereo unspecified), with 5.31%; and `CN(CCc1ccccn1)C(=O)Nc1cccnc1-n1cccn1`, with 3.25%.

Regarding `O=C(NCCNc1ncccn1)NCCc1c(F)cccc1F`, the cytotoxicity at 10 µM amounted to 7.49%.

As for `Cc1oc(CNC(=O)Cc2ccccc2Cl)cc1C(=O)O`, the cytotoxicity at 10 µM amounted to 0.723%. On to `CC(C)c1nc(C2CCCN(C(=O)CN3CCN(C)CC3)C2)no1` (stereo unspecified), for which the cytotoxicity at 10 µM was 3.8%. The figure for `N#Cc1ccc(C(=O)N(Cc2ccncc2)C2CC2)cc1` is -8.53%. Then `CCN(CCC(=O)NC1CC1)Cc1ccc(Cl)s1`, with 3.88%; and `CC(C)(C)OC(=O)NCC1CCCCN1Cc1ccncc1` (stereo unspecified), with 9.04%.

Turning to `CCCS(=O)(=O)N1CCC(NC(=O)c2ccc(C)s2)CC1`, the cytotoxicity at 10 µM is -11.4%. As for `Cn1c(C(=O)N2CCC(C3OCCO3)CC2)c(Cl)c2ccccc21`, the cytotoxicity at 10 µM worked out at 13.7%. Regarding `O=S(=O)(CCN1CCOC(Cn2cccn2)C1)c1ccccc1` (stereo unspecified), the cytotoxicity at 10 µM was -0.165%. The figure for `CCCC(=O)N1CCC(C(=O)NCCN2CCC(C)CC2)CC1` is -2.6%; for `COCC(C)NC(=O)NCCCc1cc(N)n(-c2ccccc2)n1` (stereo unspecified) it is -12.2%; for `Cc1cc(C(=O)N2CCC(Nc3cccnc3)CC2)c(C)s1` it is -141%.

For `CN(C)C(CNC(=O)NCc1ccco1)c1cccs1` (stereo unspecified), the cytotoxicity at 10 µM was -3.29%.

For `OCc1ccc(CNc2ccccc2CN2CCC(O)CC2)o1`, the cytotoxicity at 10 µM was determined as 1.85%. For the molecule `Cc1cc(-n2cncn2)ccc1C(=O)N(CC(F)(F)F)C(C)C`, the cytotoxicity at 10 µM was -3.72%. The figure for `O=C(c1cnns1)N1CCN(c2ccc(F)cc2Cl)CC1` is -145%; for `Cc1noc(C2CCN(C(C)c3nc(C(C)(C)C)no3)CC2)n1` (stereo unspecified) it is 4.13%. The figure for `CC1CCN(C(=O)C(C)N2CCc3[nH]nc(C(F)(F)F)c3C2)CC1` (stereo unspecified) is 2.54%; for `CC(=O)NCC1CCN(c2ccnc3ccc(Br)cc23)CC1` it is 14.2%; for `CC(C)CCN1C(=O)CC(N(C)Cc2nc3ccccc3c(=O)[nH]2)C1=O` (stereo unspecified) it is -3.85%.

Consider `Cc1nc2sccn2c1CNc1ccc(C(=O)O)cc1`, for which the cytotoxicity at 10 µM was found to be 11.7%. Then `CC(C)(C)SCC(=O)NC(C)(C(N)=O)c1cccc(Cl)c1` (stereo unspecified), with 1.61%; and `Cn1cc(C2CCCN2C(=O)Cn2c(=O)oc3ccccc32)cn1` (stereo unspecified), with 1.84%; and `CN(Cc1nnn(CC2CCC2)n1)C(=O)c1ccccc1`, with -6.06%. Regarding `C1CCCN(c2nc(C3CC3)no2)CC1`, the cytotoxicity at 10 µM was -5.59%.

As to `CCCNC(=O)C(C)Nc1cccc(Oc2ccc(C#N)cn2)c1` (stereo unspecified), the cytotoxicity at 10 µM is -7.99%. The figure for `CCN(C(=O)c1ccc2c(c1)OCO2)C1CC(=O)NC1=O` (stereo unspecified) is -3.04%; for `Cc1n[nH]cc1CNCC(c1ccsc1)N(C)C` (stereo unspecified) it is 3.05%. The figure for `CSC1(CNC(=O)CCc2ccc(Cl)s2)CCOCC1` is 6.45%; for `Cc1ccc(C(=O)N2CCSCC2)cc1NC(=O)NCCO` it is -9.64%. The figure for `CCc1csc(C2CCCN(C(=O)c3cnn(CC)c3)C2)n1` (stereo unspecified) is 4.73%.

Consider `Cc1nn(C)c(C)c1CCC(=O)N1CCCC1Cn1cccn1` (stereo unspecified), for which the cytotoxicity at 10 µM was found to be 1.78%. In the case of `Cc1cc(C)c2ncn(CCOCCO)c(=O)c2c1`, the cytotoxicity at 10 µM was 8.17%. Then `O=C(O)c1cc(-c2ccncc2)cc(S(=O)(=O)NCc2ccccn2)c1`, with -51.9%; and `COc1cccc2c1OCC(CNC(=O)CCn1cnnn1)C2` (stereo unspecified), with -144%; and `CN1CC2(CCN(C(=O)CCc3nc4cccnc4n3C)C2)OC1=O` (stereo unspecified), with 1.56%. The figure for `CC(C)c1nc(CN(C)C(=O)c2ccc3c(c2)OCC(=O)N3)cs1` is -4.15%; for `Cc1ccc(N2CCN(C(=O)C(O)c3cccc(Cl)c3)CC2=O)cc1` (stereo unspecified) it is -5.01%. The figure for `N#Cc1ccccc1C(=O)N1C[C@@H](CN2CCCCCC2)[C@@H](CO)C1` is 1.1%; for `Cc1ccnc(NC(=O)c2ccc(C)o2)c1` it is -4.33%. Turning to `O=C(O)C1CCN(C[C@H]2CC[C@@H](Cc3ccc4c(c3)OCO4)O2)CC1`, the cytotoxicity at 10 µM is -7.48%.

Turning to `O=C(c1ccc(O)cn1)N1CCOC(c2ccc(Cl)c(Cl)c2)C1` (stereo unspecified), the cytotoxicity at 10 µM is -4.57%. For the molecule `CN(CCO)C[C@@H]1CN(Cc2ccccc2-c2ccccc2)C[C@@H]1CO`, the cytotoxicity at 10 µM is -14%. Then `CCCc1nc(N[C@H]2COC[C@@H]2N2CCCCC2)c2cnn(C)c2n1`, with 0.727%. The figure for `CCNC(=O)C1CCN(c2nc(-c3ccco3)nc3c2CCNCC3)C1` (stereo unspecified) is -5.87%; for `CN(Cc1n[nH]c(=O)n1Cc1cccs1)S(C)(=O)=O` it is -4.2%; for `O=C(O)[C@@H]1CN(C(=O)c2ccc(O)cc2)C[C@H]1c1cccc(F)c1` it is -126%. Then `CSc1ccccc1CN1CCCn2nc(CNC(=O)N(C)C)cc2C1`, with -25.5%; and `Cc1csc(N2CCN(CC(=O)NCc3ccccn3)CC2C)n1` (stereo unspecified), with -4.04%; and `CC(C)Cc1noc(CN2CCN(C(=O)c3ccccc3F)CC2)n1`, with -10.8%. Take `Cc1nc(CN2CCCC(NCc3cnc(C(C)(C)C)s3)C2)no1` (stereo unspecified): the cytotoxicity at 10 µM was determined as 0.38%.

With `N#Cc1cccnc1N1CCCN(C(=O)CCc2nccs2)CC1`, the cytotoxicity at 10 µM is -11.5%. For `CCc1nc(CN2CCCN(C(=O)CCOC(C)C)CC2)cs1`, the cytotoxicity at 10 µM was -17.3%. The figure for `COc1cc(C)c(C(C)NC(=O)NCCCn2cncn2)cc1OC` (stereo unspecified) is -16.2%; for `Cc1noc(C(C)N2CCN(Cc3nnc(C4CC4)o3)CC2)n1` (stereo unspecified) it is -11.8%.

Turning to `CCOc1ncccc1CNC(=O)Nc1cc(C)nn1C`, the cytotoxicity at 10 µM was found to be 1.25%. Then `O=C(NCC(F)(F)F)C1CSCN1S(=O)(=O)c1ccc(F)cc1Cl` (stereo unspecified), with -12.8%.

As for `c1cnnc(N2CCCC2CNc2ncnc3sccc23)c1` (stereo unspecified), the cytotoxicity at 10 µM is -12.9%. Then `O=C(c1ccc2c(c1)CCC2)N1CCC(c2n[nH]c(C3CC3)n2)CC1`, with -8.06%; and `CN(Cc1cnn(-c2ccccc2)n1)C1CCCN(c2cccnn2)C1` (stereo unspecified), with -9.83%.

Regarding `Cc1cccc2nc(C(=O)N3CCC(Nc4cccnn4)CC3)cn12`, the cytotoxicity at 10 µM is -0.77%. The figure for `Cc1ccoc1C(=O)N1CCOCC2(CCN(c3ncccn3)C2)C1` (stereo unspecified) is -7.23%; for `CCOCC1CN(Cc2ccoc2)Cc2nn(CC3CC3)cc21` (stereo unspecified) it is -11.9%. Then `O=C(NC1CC1)N1CC[C@H]2[C@H]1CCN2c1nncs1`, with -4.94%. Consider `O=C1CO[C@@H]2CN(CC3CCOCC3)C[C@H]2N1Cc1ccncc1`, for which the cytotoxicity at 10 µM is -139%.

For `Cc1cnc(N2CCCn3c(nnc3CN(C)C(C)C)C2)nc1`, the cytotoxicity at 10 µM came out at 4.42%. The figure for `Cc1cccc(N2CCC3(CCCN(C(=O)c4cccnc4)C3)C2)n1` (stereo unspecified) is 0.677%. Then `CO[C@@H]1CCN(C(=O)c2ccsc2)[C@@H]2CN(CC3CC3)C[C@@H]21`, with -3.1%; and `Cn1cccc1CN1CCC2(CC1)CN(c1ccccc1)C(=O)CO2`, with -130%; and `Cc1nnc(N2C[C@H](C(=O)NCC3CC3)[C@@H]3CCO[C@@H]3C2)s1`, with 17.1%. Then `c1cnc(N2CCCC3(CCN(CC4CCOC4)CC3)C2)nc1` (stereo unspecified), with -2.21%; and `c1cncc(CN2CCCn3nnc(CN4CCCC4)c3C2)c1`, with 4.78%.

For `CCc1nccn1CC(=O)N1C[C@@H]2CC[C@H]1CN(C(=O)N(C)C)C2`, the cytotoxicity at 10 µM was -4.67%. As for `Cc1ncncc1C(=O)N1C[C@@H]2CC[C@H]1CN(C(=O)c1ccncc1)C2`, the cytotoxicity at 10 µM was -7.61%.
